Holding throughout (assay type): functional, cell-based
Assay [1] has as its system +SA cell. Briefly: Antiproliferative activity against mouse +SA cells assessed as decrease in cell growth up to 100 uM after 4 days by MTT assay. A digest of the protocol:
(§1)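 Highly malignant +SA mouse mammary epithelial cells were grown in serum-free medium with 10 ng/mL EGF and 10 µg/mL insulin as mitogens. Cells were seeded at 5 × 10^4 cells/well, 6 wells per group, and fed medium containing compound over 0.01-1000 µM for 4 days. Viable cell number was read by MTT colorimetric assay and reported as mean cell count/well + SEM.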

In assay [2] the test system is +SA cell. The assay can be described thus: Antiproliferative activity against mouse +SA cells assessed as decrease in cell growth at 0 to 10 uM after 4 days by MTT assay. A digest of the protocol: as §1
The subject of assay [3] is +SA cell. Briefly: Antiproliferative activity against mouse +SA cells assessed as decrease in cell growth at 100 to 1000 uM after 4 days by MTT assay. The gist of the method: as §1

Calls of active or inactive are those of the source. The calls are words filed in the database; no cut-off is given here.

As to `CC1=C2CC/C(C)=C/CC/C(C)=C/CC/C(C)=C/[C@@H]2OC1=O`, in the assay with +SA cell [1], the result was Active. For `CC1=C2CC/C(C)=C/CC[C@@H](C)C(=O)CC/C(C)=C/[C@@H]2OC1=O`, the result with +SA cell [1] was inactive.

On to `CC1=C2CC/C(C)=C/CC[C@]3(C)O[C@H]3CC/C(C)=C/[C@@H]2OC1=O`, for which the outcome in the assay on +SA cell [2] was inactive. Further, the result in the assay with +SA cell [3] was Active.

For `CC1=C2CC[C@H](C)[C@H]3CC[C@](C)(O)[C@H](CC/C(C)=C/[C@@H]2OC1=O)O3` (mixture of isomers), the result in the assay with +SA cell [1] was inactive. As for `CC1=C2CC[C@@](C)(O)CCC[C@](C)(O)[C@@H]3CC[C@@](C)(C[C@@H]2OC1=O)O3` (relative stereo), the outcome in the assay on +SA cell [1] was inactive. Still for that read-out and setting: with `CC1=C2CC[C@H](C)[C@@H]3CC[C@](C)(O)[C@H](CC/C(C)=C/[C@@H]2OC1=O)O3` (relative stereo) the entry was “inactive”; with `CC1=C2CC[C@H](C)[C@@H]3CC[C@](C)(O)[C@H](CC[C@@](C)(O)C[C@@H]2OC1=O)O3` (relative stereo), “inactive”. On the same count and under the same terms, with `CC1=C2CC[C@]3(C)O[C@@H](CC/C(C)=C/[C@@H]2OC1=O)[C@@](C)(O)CC[C@@H]3Br` (relative stereo) the entry was “Active”. On the same count and under the same terms, for `CC1=C2CC[C@]3(C)O[C@@H](CC/C(C)=C/[C@@H]2OC1=O)[C@@](C)(O)CC[C@H]3Br` (relative stereo) the value was “inactive”.

For the origin of these results see ChEMBL document CHEMBL1148971, “Bioactive rearranged and halogenated semisynthetic derivatives of the marine natural product sarcophine” (J Nat Prod, 2004).
